From ChEMBL document CHEMBL4325889, “Natural products hybrids: 3,5,4'-Trimethoxystilbene-5,6,7-trimethoxyflavone chimeric analogs as potential cytotoxic agents against diverse human cancer cells” (Eur J Med Chem, 2019)

How the values were obtained:
Type in all cases: functional
HL-60(TB) = assay: Growth inhibition of human HL-60(TB) cells at 10 uM after 48 hrs by SRB assay relative to control; settings: HL-60, 48 h, read-out: GI
Summary of the method: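 Run at NCI under its standard single-dose protocol against a leukemia cell panel. Cells were exposed to 10 µM; growth was read by sulforhodamine B staining of cellular protein and expressed as % growth inhibition versus untreated control. Values above 100% mean the cell population fell below the starting count (cytocidal). Each value is the average of duplicates.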

HCC 2998 = assay: Growth inhibition of human HCC2998 cells at 10 uM after 48 hrs by SRB assay relative to control; settings: HCC 2998, 48 h, read-out: GI
Summary of the method: (§1)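 Screened at the National Cancer Institute by the standard NCI protocol using the sulforhodamine B assay, which measures cellular protein. Single dose of 10 µM. Result is percent growth inhibition; values above 100% mean cell number fell below the initial population. Values are the average of duplicates.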

NCI-H322M = assay: Growth inhibition of human NCI-H322M cells at 10 uM after 48 hrs by SRB assay relative to control; settings: read-out: GI; summary of the method: as §1
TK-10 = assay: Growth inhibition of human TK10 cells at 10 uM after 48 hrs by SRB assay relative to control; settings: TK-10, 48 h, read-out: GI
Summary of the method: (§2)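 NCI screen against its human cancer cell line panel by the standard NCI protocol, SRB protein stain. Single dose of 10 μM. Percent growth inhibition versus control; values above 100% mean the cell population fell below the starting number. Each value is the mean of duplicates.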

K562 = assay: Growth inhibition of human K562 cells at 10 uM after 48 hrs by SRB assay relative to control; settings: K562, 48 h, read-out: GI; summary of the method: as §1
SK-MEL-2 = assay: Growth inhibition of human SK-MEL-2 cells at 10 uM after 48 hrs by SRB assay relative to control; settings: SK-MEL-2, 48 h, read-out: GI; summary of the method: as §1
SN12C = assay: Growth inhibition of human SN12C cells at 10 uM after 48 hrs by SRB assay relative to control; settings: read-out: GI; summary of the method: as §1
MDA-MB-468 = assay: Growth inhibition of human MDA-MB-468 cells at 10 uM after 48 hrs by SRB assay relative to control; settings: MDA-MB-468, 48 h, read-out: GI; summary of the method: as §1
COLO 205 = assay: Growth inhibition of human COLO205 cells at 10 uM after 48 hrs by SRB assay relative to control; settings: COLO 205, 48 h, read-out: GI; summary of the method: as §1
HCT-116 = assay: Growth inhibition of human HCT116 cells at 10 uM after 48 hrs by SRB assay relative to control; settings: HCT-116, 48 h, read-out: GI; summary of the method: as §1
LOX IMVI = assay: Growth inhibition of human LOXIMVI cells at 10 uM after 48 hrs by SRB assay relative to control; settings: read-out: GI; summary of the method: as §1
UACC-257 = assay: Growth inhibition of human UACC257 cells at 10 uM after 48 hrs by SRB assay relative to control; settings: UACC-257, 48 h, read-out: GI; summary of the method: as §2
SF-539 = assay: Growth inhibition of human SF539 cells at 10 uM after 48 hrs by SRB assay relative to control; settings: SF-539, 48 h, read-out: GI; summary of the method: as §1
786-0 = assay: Growth inhibition of human 786-0 cells at 10 uM after 48 hrs by SRB assay relative to control; settings: 786-0, 48 h, read-out: GI; summary of the method: as §1
HOP-92 = assay: Growth inhibition of human HOP92 cells at 10 uM after 48 hrs by SRB assay relative to control; settings: HOP-92, 48 h, read-out: GI; summary of the method: as §1
CCRF-CEM = assay: Growth inhibition of human CCRF-CEM cells at 10 uM after 48 hrs by SRB assay relative to control; settings: read-out: GI; summary of the method: as §1
HCT-15 = assay: Growth inhibition of human HCT15 cells at 10 uM after 48 hrs by SRB assay relative to control; settings: HCT-15, 48 h, read-out: GI; summary of the method: as §1
U-251 = assay: Growth inhibition of human U251 cells at 10 uM after 48 hrs by SRB assay relative to control; settings: U-251, 48 h, read-out: GI; summary of the method: as §2
NCI-H23 = assay: Growth inhibition of human NCI-H23 cells at 10 uM after 48 hrs by SRB assay relative to control; settings: NCI-H23, 48 h, read-out: GI; summary of the method: as §1
Hs-578T = assay: Growth inhibition of human Hs 578T cells at 10 uM after 48 hrs by SRB assay relative to control; settings: read-out: GI; summary of the method: as §1
NCI/ADR-RES = assay: Growth inhibition of human NCI/ADR-RES cells at 10 uM after 48 hrs by SRB assay relative to control; settings: read-out: GI; summary of the method: as §1
SF-295 = assay: Growth inhibition of human SF295 cells at 10 uM after 48 hrs by SRB assay relative to control; settings: SF-295, 48 h, read-out: GI; summary of the method: as §1
SR = assay: Growth inhibition of human SR cells at 10 uM after 48 hrs by SRB assay relative to control; settings: read-out: GI; summary of the method: as §2
DU-145 = assay: Growth inhibition of human DU145 cells at 10 uM after 48 hrs by SRB assay relative to control; settings: DU-145, 48 h, read-out: GI; summary of the method: as §1
IGROV-1 = assay: Growth inhibition of human IGROV1 cells at 10 uM after 48 hrs by SRB assay relative to control; settings: IGROV-1, 48 h, read-out: GI; summary of the method: as §1
MCF7 = assay: Growth inhibition of human MCF7 cells at 10 uM after 48 hrs by SRB assay relative to control; settings: MCF7, 48 h, read-out: GI; summary of the method: as §1
A549 = assay: Growth inhibition of human A549 cells at 10 uM after 48 hrs by SRB assay relative to control; settings: A549, 48 h, read-out: GI; summary of the method: as §1
RXF 393 = assay: Growth inhibition of human RXF393 cells at 10 uM after 48 hrs by SRB assay relative to control; settings: RXF 393, 48 h, read-out: GI; summary of the method: as §1
SK-MEL-5 = assay: Growth inhibition of human SK-MEL-5 cells at 10 uM after 48 hrs by SRB assay relative to control; settings: SK-MEL-5, 48 h, read-out: GI; summary of the method: as §1
NCI-H226 = assay: Growth inhibition of human NCI-H226 cells at 10 uM after 48 hrs by SRB assay relative to control; settings: NCI-H226, 48 h, read-out: GI; summary of the method: as §1
RPMI-8226 = assay: Growth inhibition of human RPMI8226 cells at 10 uM after 48 hrs by SRB assay relative to control; settings: RPMI-8226, 48 h, read-out: GI; summary of the method: as §1
Malme-3M = assay: Growth inhibition of human MALME-3M cells at 10 uM after 48 hrs by SRB assay relative to control; settings: read-out: GI; summary of the method: as §1
SK-MEL-28 = assay: Growth inhibition of human SK-MEL-28 cells at 10 uM after 48 hrs by SRB assay relative to control; settings: SK-MEL-28, 48 h, read-out: GI; summary of the method: as §1
SNB-75 = assay: Growth inhibition of human SNB75 cells at 10 uM after 48 hrs by SRB assay relative to control; settings: SNB-75, 48 h, read-out: GI; summary of the method: as §2

Compound	inhibition of growth at 10 µM (HL-60(TB)) [%]	inhibition of growth at 10 µM (HCC 2998) [%]	inhibition of growth at 10 µM (NCI-H322M) [%]	inhibition of growth at 10 µM (TK-10) [%]	inhibition of growth at 10 µM (K562) [%]	inhibition of growth at 10 µM (SK-MEL-2) [%]	inhibition of growth at 10 µM (SN12C) [%]	inhibition of growth at 10 µM (MDA-MB-468) [%]	inhibition of growth at 10 µM (COLO 205) [%]	inhibition of growth at 10 µM (HCT-116) [%]	inhibition of growth at 10 µM (LOX IMVI) [%]	inhibition of growth at 10 µM (UACC-257) [%]	inhibition of growth at 10 µM (SF-539) [%]	inhibition of growth at 10 µM (786-0) [%]	inhibition of growth at 10 µM (HOP-92) [%]	inhibition of growth at 10 µM (CCRF-CEM) [%]	inhibition of growth at 10 µM (HCT-15) [%]	inhibition of growth at 10 µM (U-251) [%]	inhibition of growth at 10 µM (NCI-H23) [%]	inhibition of growth at 10 µM (Hs-578T) [%]	further results
COc1cccc(C(=O)Nc2cccc(-c3cc(=O)c4c(O)c(OC)c(OC)cc4o3)c2)c1	19.5	11.8	30.9	16.7	69.2	21.6	34.9	28.8	5.46	44.5	57.6	25.9	22.9	26.7	31.2	50.5	58.4	28.4	32.6	34.1	inhibition of growth at 10 µM (NCI/ADR-RES): 43.7%; inhibition of growth at 10 µM (SF-295): 33.1%; inhibition of growth at 10 µM (SR): 54.8%; inhibition of growth at 10 µM (DU-145): 36.7%; inhibition of growth at 10 µM (IGROV-1): 25.7%; inhibition of growth at 10 µM (MCF7): 34.9%; inhibition of growth at 10 µM (A549): 35.4%; inhibition of growth at 10 µM (RXF 393): 1.37%; inhibition of growth at 10 µM (SK-MEL-5): 48.9%; inhibition of growth at 10 µM (NCI-H226): 36.3%; inhibition of growth at 10 µM (RPMI-8226): 74.2%; inhibition of growth at 10 µM (Malme-3M): 29.5%; inhibition of growth at 10 µM (SK-MEL-28): 22.5%; inhibition of growth at 10 µM (SNB-75): 13.1%
COc1cc2oc(-c3cccc(C(=O)Nc4ccccc4)c3)cc(=O)c2c(OC)c1OC	12.7	1.29	17.7	8.98	29.6	15.4	27.3	9.98	2.76	18.3	33	5.48	19.8	7.46	29.2	35.1	20.8	9.89	7.79	8	inhibition of growth at 10 µM (NCI/ADR-RES): 18.2%; inhibition of growth at 10 µM (SF-295): 4.34%; inhibition of growth at 10 µM (SR): 35.9%; inhibition of growth at 10 µM (DU-145): 12.2%; inhibition of growth at 10 µM (IGROV-1): 19.4%; inhibition of growth at 10 µM (MCF7): 7.49%; inhibition of growth at 10 µM (A549): 16.7%; inhibition of growth at 10 µM (RXF 393): 24.9%; inhibition of growth at 10 µM (SK-MEL-5): 35.3%; inhibition of growth at 10 µM (NCI-H226): 12.7%; inhibition of growth at 10 µM (RPMI-8226): 59.4%; inhibition of growth at 10 µM (Malme-3M): 12.5%; inhibition of growth at 10 µM (SK-MEL-28): 8.31%; inhibition of growth at 10 µM (SNB-75): 7.02%
